Data reported in PMC7948434 (ACS Omega, 2021).
Positions of bridges follow the written chain, without caps; N, C: chain ends. Residues, ends and D or L forms follow the SMILES beside them. No end group written: not given here.

B1: N36 peptide derived from HIV-1 JR-FL gp41 (peptide)
chain: SGIVQQQNNLLRAIEAQQRMLQLTVWGIKQLQARVL
B2: fejerlectin (peptide)
peptide: RLCYMVLPCP
modifications: disulfide 3-9 (inferred)

Columns and labels:
[1] = system: gp41 6-HB (N36 and C34 peptides); experiment: ELISA for inhibiting gp41 6-HB formation; assay type: biochemical, HIV-1; settings: read-out: IC50, gp41 6-HB formation; 2 μM N36, 2 μM C34, 37 °C, ELISA 450 nm; mean ± SD, n = 3
How it was run: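 2 μM N36 was preincubated with the test compound (5–50 μM) at 37 °C for 30 min, then with 2 μM C34 at 37 °C for another 30 min. The mixture went onto plates coated with 2 μg/mL rabbit anti-6-HB IgG. Detection used 1 μg/mL NC-1 mAb, biotin-anti-mouse IgG, streptavidin-HRP and TMB, stopped with 1 M H2SO4, read at A450. Mean ± SD, n = 3.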

[2] = system: HIV-1SF162, HIV-1NL4-3, and HIV-1_81A and NL4-3; experiment: time-of-addition assay, results in words for the viruses together; assay type: cell-based; settings: AZT 45 nM, maraviroc 24 nM, AMD3100 50 nM
How it was run: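 TZM-bl cells (5 × 10^5/mL) were infected with HIV-1NL4-3, HIV-1SF162 or HIV-1 81A/NL4-3 at 100 TCID50 at 37 °C. Test compound (added as 25 μM) or control was introduced at 0, 0.5, 1, 2, 4, 6, 8 or 24 h post-infection. Medium was replaced at 24 h, and supernatant p24 antigen was measured at 48 h. Mean ± SD, n = 3.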

[3] = serum stability, HA activity after incubation in human serum; assay type: in vitro ADME; settings: 3 h; method: human serum at 37 °C, read-out HA titer
How it was run: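 Test compound was held in human serum at 37 °C for 0–4 h before HA titration. Mouse erythrocytes were washed in Alsever's solution and used as a 2% (v/v) suspension in PBS pH 7.5. Twofold serial dilutions were made in V-bottom plates, with PBS as negative control. Titer is the reciprocal of the lowest concentration giving HA. Repeated at least three times.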

TZM-bl cells = experiment: cytotoxicity in vitro; assay type: cell-based; settings: MTT, 48 h, 1 to 1000 μM, mean ± SD, n = 3
How it was run: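 TZM-bl cells, 2 × 10^4/well in DMEM with 10% FBS and 1% penicillin/streptomycin, were cultured 24 h, then exposed to the test compound (1–1000 μM) for 48 h. MTT (0.5 mg/mL) was applied for 4 h, and formazan was dissolved in DMSO and read at 570 nm. CC50 was computed from the dose series. Mean ± SD, n = 3.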

HIV-1SF162 = settings: 1SF162, 48 h
HIV-1NL4-3 = settings: 1NL4-3, 48 h
HIV-1_81A and NL4-3 = settings: 1 81A and NL4-3, 48 h
[4] = system: HIV-1JR-FL pseudotyped virus; settings: 72 h
[5] = system: HIV-1HXB2 pseudotyped virus; settings: 72 h
gp41 = settings: cited from earlier work
HIV-1 = settings: cited from earlier work
fejerlectin = biological target: B2; experiment: SPR
[6] = biological target: B1; experiment: ELISA

`COc1ccc(S(=O)(=O)O)cc1N=Nc1c(S(=O)(=O)O)cc2cc(Nc3nc(Nc4ccccc4)nc(Nc4cc(C)c(N=Nc5cc(S(=O)(=O)O)cc6cc(S(=O)(=O)O)cc(O)c56)cc4OC)n3)ccc2c1O` [ADS-J1] showed an IC50 [1] of 1530 ± 480 nM.

In the case of `c1cc(CN2CCCNCCNCCCNCC2)ccc1CN1CCCNCCNCCCNCC1` [AMD3100], the “anti-HIV activity when added 8 h after infection” value (“anti-HIV activity when added 8 h” below) [2] is reported as “significantly decreased 8 h after infection”.

With `Cc1cn([C@H]2C[C@H](N=[N+]=[N-])[C@@H](CO)O2)c(=O)[nH]c1=O` [AZT, zidovudine] the “anti-HIV activity when added 8 h” value [2] was “still had high antiviral activity when added 8 h after infection”.

For `CSCC[C@@H]1NC(=O)[C@H](Cc2ccc(O)cc2)NC(=O)[C@@H](NC(=O)[C@H](CC(C)C)NC(=O)[C@@H](N)CCCNC(=N)N)CSSC[C@@H](C(=O)N2CCC[C@H]2C(=O)O)NC(=O)[C@@H]2CCCN2C(=O)[C@H](CC(C)C)NC(=O)[C@H](C(C)C)NC1=O` [fejerlectin, RLCYMVLPCP] (H-RLCYMVLPCP-OH; disulfide 3-9), the “stability of HA activity in human plasma” value [3] was “stable for 3 h in human plasma”, the CC50 (TZM-bl cells) was 182490 ± 9350 nM and the IC50 (HIV-1SF162) was 2170 ± 1030 nM. It also gave an IC50 (HIV-1NL4-3) of 1430 ± 340 nM, an IC50 (HIV-1_81A and NL4-3) of 2800 ± 370 nM and an EC50 [4] of 4200 ± 960 nM. It also gave an EC50 [5] of 9630 ± 2300 nM.

For `O=C(CCc1ccc(O)cc1)c1c(O)cc(O[C@@H]2O[C@H](CO)[C@@H](O)[C@H](O)[C@H]2O)cc1O` [trilobatin], the “HIV-1 entry/fusion inhibition via gp41 NHR” value (gp41) is listed as “inhibited HIV-1 entry/fusion by binding the gp41 NHR region and blocking the formation of fusion-active 6-HB”.

For caerin 1.1, the “suppression of HIV proliferation” value (HIV-1) is given as “suppress HIV proliferation by direct inactivation”.

For maraviroc, the “anti-HIV activity when added 8 h” value [2] was “significantly decreased 8 h after infection”.

For retrocyclin-1, the “protection of cells from HIV-1 infection” value (HIV-1) is given as “protect cells from HIV-1 infection by binding with high affinity to gp120, CD4, and galactosylceramide”.

For sifuvirtide, the “anti-HIV-1 activity by inhibiting 6-HB formation” value (gp41) is listed as “potent anti-HIV-1 activity by inhibiting 6-HB formation”.

In the case of B1, the Kd (fejerlectin) is reported as 466000 nM.

B2 gave an IC50 [6] of 2610 nM.
